Screening results (PubChem BioAssay)
PP5 inh: PP5 phosphatase inhibitors, primary screen, biochemical, fluorescence; Serine/threonine-protein phosphatase 5 (Homo sapiens), P53041; purified PP5c, OMFP substrate fluorescence; inhibition, % at 6.7 µM; 0.18% of 320,000 active;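 active = inhibition above the campaign's mean inhibition across all tested compounds plus 3 SD, cut at about 9.5% in these data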;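 note: 0% = DMSO only and 100% = 100 µM cantharidin control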
Target sequence (P53041 whole entry, looked up): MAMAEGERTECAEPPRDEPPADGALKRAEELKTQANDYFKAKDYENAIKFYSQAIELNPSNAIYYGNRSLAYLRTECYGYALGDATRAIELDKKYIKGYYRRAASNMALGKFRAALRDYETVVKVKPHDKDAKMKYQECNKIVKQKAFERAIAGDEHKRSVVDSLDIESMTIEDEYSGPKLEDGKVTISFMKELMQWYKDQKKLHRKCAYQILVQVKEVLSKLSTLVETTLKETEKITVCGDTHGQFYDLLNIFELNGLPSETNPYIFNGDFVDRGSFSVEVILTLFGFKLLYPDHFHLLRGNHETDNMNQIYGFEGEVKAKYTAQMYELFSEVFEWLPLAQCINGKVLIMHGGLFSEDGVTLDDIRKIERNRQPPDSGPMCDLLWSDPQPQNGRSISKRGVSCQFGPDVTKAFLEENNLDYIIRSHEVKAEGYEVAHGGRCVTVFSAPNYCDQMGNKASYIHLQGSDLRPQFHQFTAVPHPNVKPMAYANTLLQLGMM
PP1 inh: PP1-alpha phosphatase inhibitors, primary screen, counter-screen for PP5 inhibitor project, biochemical, fluorescence, OMFP substrate, single point | Serine/threonine-protein phosphatase PP1-alpha catalytic subunit (Homo sapiens), P62136 | purified PP1alpha | inhibition, % at 6.7 µM | 0.9% of 320,000 active;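 active = inhibition above the mean inhibition of all tested compounds plus 3 SD, computed separately for each screening campaign, cut at about 15% in these data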
procasp7 counter: procaspase-7 activators, primary screen, counter-screen for procaspase-3 activator project, biochemical, absorbance, HTS, human; Caspase-7 (Homo sapiens), P55210; recombinant procaspase-7, Ac-DEVD-pNA absorbance 405 nm; D23A/D198A/D206A triple mutant, cannot self-cleave; scale: DMSO 0, 5 µM enzyme 100; activation, % at 8.5 µM; 0.093% of 330,000 active;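 active = percent activation above the screen-wide mean plus 3 SD, cut at about 25% in these data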
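Assay system: Uncleavable procaspase-7 mutant enzyme / Input: 2 µM procaspase-7 mutant as dispensed / Dosing: single nominal 8.5 µM compound dose, 0.8% DMSO final / Timing: 1 h enzyme–compound preincubation and 2 h substrate reaction, both 25 °C / Detection: p-Nitroaniline absorbance at 405 nm, read at 0 and 120 min / Replication: singlicate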
proCasp3 act: activators of human procaspase-3 D3A mutant, primary screen, biochemical, absorbance, PC-3 D3A mutant, single concentration. Caspase-3 (Homo sapiens), P42574. recombinant procaspase-3 D3A, Ac-DEVD-pNA absorbance 405 nm. activation, % at 8.5 µM. 0.11% of 330,000 active. AID 463141, 2010;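 active = activation above the mean of all tested compounds plus 3 SD, cut at about 21% in these data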;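 note: 0% = DMSO alone and 100% = DMSO wells spiked with extra 5 µM PC-3 D3A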
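Assay system: Autoprocessing-dead procaspase-3 D3A mutant enzyme; also added: Ac-DEVD-pNA; doses: one concentration, 8.5 µM nominal, 0.8% DMSO; times: 1 h compound preincubation, 2 h substrate hydrolysis at 25 °C; technique: 405 nm absorbance of p-nitroaniline, reads at 0 and 120 min; measure: % activation between DMSO and enzyme-spiked controls; repeats: single replicate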
procasp7 triplic: procaspase-7 activators, counter-screen for procaspase-3 activator project, biochemical, absorbance, triplicate, human; shares compounds with proCasp3 act; recombinant procaspase-7, Ac-DEVD-pNA absorbance; asp23/198/206-to-Ala mutant, cannot self-cleave; activation, % at 8.5 µM; 210 tested, under 10 active;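 active = mean activation above a set limit taken from an earlier procaspase-7 screen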;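 note: 0% = DMSO wells and 100% = DMSO plus 5 µM procaspase-7 enzyme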
procasp3 conf: activators of human procaspase-3 D3A mutant, confirmation, biochemical, absorbance, PC-3 D3A mutant, triplicate | recombinant PC-3 D3A, Ac-DEVD-pNA absorbance 405 nm; 100% is higher-enzyme control | AID 488954, 2010 | shares compounds with proCasp3 act | activation, % at 8.5 µM | 10% of 210 active;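 active = mean activation above a set limit carried over from the earlier primary screen, cut at about 22% in these data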
* marks the source's active call; other numbers are inactive results; . = not tested or not shown. Only some compounds are listed: those with a hit (about 1.2% of all), similar ones and a draw of the others.

SMILES | PP5 inh | PP1 inh | procasp7 counter | proCasp3 act | procasp7 triplic | procasp3 conf
COc1cc(C(=O)N2CCN(S(=O)(=O)c3cccc(F)c3)CC2)ccc1OCC(=O)N1CCOCC1 | 2.0 | -2.8 | 7.9 | 0.9 | . | .
CCN1CCN(c2ncnc3c2sc(=S)n3-c2ccccc2)CC1 | 2.0 | -3.9 | 6.2 | 22.7* | 1.8 | 4.1
Cc1nc2c(sc3nc(N4CCOCC4)c4c(c32)CC(C)(C)OC4)c(-c2ccc(Cl)cc2)c1C(=O)O | 3.4 | 7.4 | -9.2 | 26.1* | -7.7 | -4.6
COC(=O)Cn1c(=NC(=O)c2cc(-c3cccs3)nc3ccccc23)sc2cc(S(N)(=O)=O)ccc21 | 3.0 | 2.9 | 2.2 | 77.7* | -19.9 | -15.1
COc1ccc(C(=O)C(C)OC(=O)CNC(=O)c2ccco2)cc1 (stereo unspecified) | . | . | 1.2 | 2.0 | . | .
CC(=O)Oc1c(-c2ccc(Br)o2)oc2ccccc2c1=O | 1.8 | 0.7 | 24.2 | 26.5* | -4.1 | 21.5*
CCCCn1nc(C(=O)N(C)C2CCCCC2)c2ccccc2c1=O | 0.5 | -2.3 | 9.4 | 22.1* | 1.1 | 5.2
COCCN(C(=O)CSCC(=O)Nc1ccc(C)cc1)c1c(N)n(CC(C)C)c(=O)[nH]c1=O | -0.8 | 0.7 | 5.5 | 60.5* | 2.1 | 5.2
O=C(NCCN1CCCC1)c1ccc(Cn2c(=S)[nH]c3cc4c(cc3c2=O)OCO4)cc1 | 3.3 | 8.2 | 5.7 | 10.2 | . | .
COc1ccc2oc(C(=O)OCC(=O)Nc3cc(S(=O)(=O)N4CCOCC4)ccc3OC)c(C)c2c1 | -0.9 | -7.9 | 5.9 | 21.8* | 0.2 | 0.7
CC1CC(C)(C)CC2(C1)NC(=O)N(CC(=O)Nc1ccc3[nH]c(=O)[nH]c3c1)C2=O (stereo unspecified) | 3.2 | -1.3 | 0.0 | 37.3* | 2.2 | 3.7
CCCCN(C(=O)CSc1nnnn1C)C1CCS(=O)(=O)C1 (stereo unspecified) | 1.4 | -1.0 | 13.8 | 9.5 | . | .
CCNc1nc(-c2cc(C)n(Cc3ccco3)c2C)cs1 | 0.8 | 7.7 | -22.9 | -15.0 | . | .
COc1ccc(NC(=O)CSc2nc3ccccc3nc2N2CCCC2)cc1Cl | 0.3 | 7.0 | -0.9 | 29.7* | -2.7 | -2.7
N#CC1=C2N=C(N)c3ccccc3N2C2=C(C(=O)CCC2)C1c1ccccc1F (stereo unspecified) | 1.1 | 1.0 | 5.7 | -3.7 | . | .
CC(C)C(=O)Nc1ccc(C(=O)NNC(=O)CCc2ccccc2)cc1 | 2.1 | 1.9 | -5.5 | 3.0 | . | .
Cc1ccc(-c2cc(C(F)(F)F)c(C#N)c(SCCC#N)n2)o1 | -0.9 | -4.5 | 12.1 | 22.2* | 41.0* | 52.1*
O=C(COC(=O)C1CC1)Nc1ccc(Cl)cc1Cl | 0.6 | -2.8 | 11.0 | 2.8 | . | .
CCOC(=O)c1cc(-c2ccc(/C=N\n3cnnc3)o2)ccc1Cl | 0.6 | -2.6 | 24.8 | 28.7* | 0.8 | 1.9
COCCN(C(=O)CSc1nnc(Nc2ccc(C)cc2)s1)c1c(N)n(CC(C)C)c(=O)[nH]c1=O | 0.1 | -2.6 | 3.1 | 2.3 | . | .
C=CCn1c(O)c(N=NC(=S)Nc2cccc(OC)c2)c2ccccc21 | 2.2 | 3.0 | -8.1 | 34.0* | -5.5 | 5.7
Cc1cccc(CNc2ccc(S(=O)(=O)N3CCCCC3)cc2)c1 | 2.4 | 4.0 | 4.1 | 0.4 | . | .
CN(C)c1ccccc1C(=O)N1CCC(n2nccc2NC(=O)C2CC2)CC1 | 0.9 | -1.7 | -4.0 | -0.2 | . | .
Cc1cc(Nc2ccccc2)nc(NCc2ccccc2)n1 | 4.6 | 8.9 | -3.9 | 4.5 | . | .
CC(C)CCCC(C)NC(=O)c1cc(S(=O)(=O)N2CCCCC2)ccc1N1CCOCC1 (stereo unspecified) | 3.6 | -0.6 | -0.5 | -3.1 | . | .
